Data as given in ChEMBL document CHEMBL2375308, “Synthesis and selected immunological properties of substituted quino[3,2-b]benzo[1,4]thiazines” (Eur J Med Chem, 2013).

Assays:
PBMC [1] = experiment: Cytotoxicity against human PBMC cells at 10 ug/mL after 24 hrs by MTT assay relative to DMSO-treated control; type: cell-based
How it was run: (§1)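 Ficoll-isolated PBMC ([…]) in supplemented RPMI-1640, 2 × 10⁵/well, cultured 24 h with the preparations at the indicated concentrations; compounds dissolved in DMSO (10 mg/mL stock) and diluted in medium.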

PBMC [2] = experiment: Cytotoxicity against human PBMC cells at 50 ug/mL after 24 hrs by MTT assay relative to DMSO-treated control; type: cell-based; how it was run: as §1
PBMC [3] = experiment: Inhibition of LPS-induced TNFalpha production in human PBMC at 25 ug/mL after overnight incubation relative to DMSO-treated control; type: functional
How it was run: (§2)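 Single-donor venous blood diluted 10× in RPMI-1640, 1 mL aliquots, stimulated with LPS (E. coli O111:B4). Compounds added at […]; corresponding DMSO dilutions as controls. Overnight incubation, supernatants frozen at −20 °C, TNF-α measured by biological assay; percentage inhibition versus DMSO control.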

PBMC [4] = experiment: Inhibition of LPS-induced TNFalpha production in human PBMC at 5 ug/mL after overnight incubation relative to DMSO-treated control; type: functional; how it was run: as §2
PBMC [5] = experiment: Antiproliferative activity against PHA-stimulated human PBMC at 50 ug/mL after 4 days by MTT assay relative to DMSO-treated control; type: functional
How it was run: (§3)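 PBMC from one donor's heparinized blood, Ficoll gradient isolated, in RPMI-1640 with 10% FCS; 2 × 10⁵ cells/well. PHA added at […]; compounds from DMSO stock (10 mg/mL) diluted in medium; matching DMSO dilutions as control. Four-day culture, proliferation read by MTT colorimetry; percentage inhibition versus control.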

PBMC [6] = experiment: Antiproliferative activity against PHA-stimulated human PBMC at 10 ug/mL after 4 days by MTT assay relative to DMSO-treated control; type: functional; how it was run: as §3

SMILES	Activity (PBMC [1])	Activity (PBMC [2])	inhibition at 25 µg/mL (PBMC [3]) [%]	inhibition at 5 µg/mL (PBMC [4]) [%]	Activity (PBMC [5]) [%]	Activity (PBMC [6]) [%]
Clc1ccc2c(c1)Sc1cc3ccccc3nc1N2	Non-toxic	Non-toxic	9.6	2	5.7	-0.3
CSc1ccc2c(c1)Sc1cc3ccccc3nc1N2CCN1CCCCC1	18%	91.7%	34.6	49.2	92	93.8
CC(=O)NCCCN1c2ccccc2Sc2cc3ccccc3nc21	Non-toxic	91.9%	32.2	-0.4	92.4	68.7
Cc1ccc(S(=O)(=O)NCCCCN2c3ccccc3Sc3cc4ccccc4nc32)cc1	Non-toxic	Non-toxic	12.5	15.8	2.4	3.3
CSc1ccc2c(c1)Sc1cc3ccccc3nc1N2CCCCNC(C)=O	Non-toxic	7.9%	60.4	46.8	42	54.7
FC(F)(F)c1ccc2c(c1)Sc1cc3ccccc3nc1N2	Non-toxic	Non-toxic	-5.6	51.1	61	24.9
CCOC(=O)NCCCCN1c2ccccc2Sc2cc3ccccc3nc21	Non-toxic	Non-toxic	12.3	0.2	83.7	73.9
c1ccc2c(c1)Nc1nc3ccccc3cc1S2	Non-toxic	Non-toxic	16.1	25.6	14.4	7.1
CS(=O)(=O)NCCCCN1c2ccccc2Sc2cc3ccccc3nc21	Non-toxic	Non-toxic	42.3	14	94.3	42.3
CSc1ccc2c(c1)Sc1cc3ccccc3nc1N2CCCCNS(=O)(=O)c1ccc(C)cc1	Non-toxic	Non-toxic	37.5	70.4	-34.7	-5
CCOC(=O)NCCCCN1c2ccc(SC)cc2Sc2cc3ccccc3nc21	Non-toxic	Non-toxic	33.1	50.9	27.8	44.3
Clc1ccc2c(c1)Sc1cc3ccccc3nc1N2CCN1CCCCC1	19.2%	83.8%	56.7	-70.5	98.2	96.3
Brc1cccc2c1Sc1cc3ccccc3nc1N2	Non-toxic	Non-toxic	8.4	13.6	16.4	0.1
Brc1ccc2c(c1)Nc1nc3ccccc3cc1S2	Non-toxic	Non-toxic	-25	11.2	20.6	4.3
Cc1ccc(S(=O)(=O)NCCCN2c3ccccc3Sc3cc4ccccc4nc32)cc1	Non-toxic	Non-toxic	15.6	3.8	-0.8	6.6
Fc1ccc2c(c1)Sc1cc3ccccc3nc1N2	50%	–	–	–	–	100
CC(=O)NCCCCN1c2ccccc2Sc2cc3ccccc3nc21	Non-toxic	Non-toxic	20.2	0	94.3	72.7
Cc1ccc2c(c1)Sc1cc3ccccc3nc1N2	2.4%	15.4%	66.6	54.1	-6.2	-17.9
Clc1ccc2c(c1)Nc1nc3ccccc3cc1S2	Non-toxic	Non-toxic	19.2	-1.2	27.1	16.3
CCOC(=O)NCCCCN1c2ccc(Cl)cc2Sc2cc3ccccc3nc21	Non-toxic	Non-toxic	8.41	13.2	-12	-0.7
O=C(NCCCl)NCCCCN1c2ccccc2Sc2cc3ccccc3nc21	7.9%	Non-toxic	4.3	-1.8	88.7	16.6
CSc1ccc2c(c1)Sc1cc3ccccc3nc1N2CCCCNS(C)(=O)=O	Non-toxic	Non-toxic	13.2	72.8	62.7	53.3
CC(=O)NCCCN1c2ccc(Cl)cc2Sc2cc3ccccc3nc21	Non-toxic	Non-toxic	60.6	11.4	58.3	50.8
CS(=O)(=O)NCCCCN1c2ccc(Cl)cc2Sc2cc3ccccc3nc21	Non-toxic	Non-toxic	24.5	-7.5	43.9	59.4
FC(F)(F)c1ccc2c(c1)Nc1nc3ccccc3cc1S2	Non-toxic	21.5%	48.8	72.3	0.3	21.7
CSc1ccc2c(c1)Sc1cc3ccccc3nc1N2CCCNS(=O)(=O)c1ccc(C)cc1	Non-toxic	Non-toxic	20.8	72.1	-46.4	-5.3
CCOC(=O)NCCCN1c2ccccc2Sc2cc3ccccc3nc21	Non-toxic	Non-toxic	14.1	7.7	88.4	69.7
FC(F)(F)c1cccc2c1Sc1cc3ccccc3nc1N2	5%	Non-toxic	-2.6	74.9	13.6	2.3
